Converted amounts (≈) assume the structure as drawn.
Tests used:
Pseudomonas aeruginosa [1] = test: Antibacterial activity against Pseudomonas aeruginosa 694 infected in iv dosed immunocompetent CD-1 mouse thigh infection model assessed as reduction in colony forming units administered twice daily at 2 hrs and 12 hrs post-infection measured 24 hrs post-drug treatment; type: functional, organism-based
In short: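 Thigh model: inoculum given intramuscularly into the right thigh on day 0. IV dosing with vehicle, test agent or comparator at 2 and 12 h postinfection. Untreated groups were harvested at 2 and 24 h. Thigh muscle was collected at 24 h postinfection, homogenized in PBS pH 7.4, diluted and plated on Brain Heart Infusion agar + 0.5% charcoal. Read-out: CFU per gram thigh.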

Staphylococcus aureus [2] = test: Antibacterial activity against Staphylococcus aureus 101 ATCC 29213 assessed as bacterial growth inhibition by susceptibility testing assay; type: functional; conditions: Staphylococcus aureus, 101 ATCC 29213; read-out: MIC
In short: (§1)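 Broth microdilution MIC per CLSI in cation-adjusted Mueller Hinton broth, made fresh and held at 4 °C before testing. Medium supplemented with lysed horse blood where appropriate. Compound stocks prepared and serially diluted in sterile deionized water. Runs were accepted against QC ranges for comparator antibiotics and ATCC QC strains.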

Staphylococcus aureus [3] = test: Antibacterial activity against methicillin-resistant, tet(M) tetracycline-resistant Staphylococcus aureus 161 assessed as bacterial growth inhibition by susceptibility testing assay; type: functional
In short: (§2)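 Broth microdilution MIC per CLSI in 96-well plates; compound stocks prepared and serially diluted in sterile deionized water; cation-adjusted Mueller Hinton broth prepared fresh and held at 4 °C before testing, supplemented with lysed horse blood as appropriate; runs accepted when comparator antibiotics fell within QC ranges for appropriate ATCC quality control strains.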

Enterococcus faecalis = test: Antibacterial activity against tet(M) tetracycline-resistant Enterococcus faecalis 327 assessed as bacterial growth inhibition by susceptibility testing assay; type: functional; in short: as §2
Enterococcus faecium = test: Antibacterial activity against tet(M) tetracycline-resistant Enterococcus faecium 404 assessed as bacterial growth inhibition by susceptibility testing assay; type: functional
Enterobacter cloacae = test: Antibacterial activity against tet(A) tetracycline-resistant Enterobacter cloacae 603 assessed as bacterial growth inhibition by susceptibility testing assay; type: functional; in short: as §2
Acinetobacter baumannii = test: Antibacterial activity against tet(B) tetracycline-resistant Acinetobacter baumannii 250 assessed as bacterial growth inhibition by susceptibility testing assay; type: functional; in short: as §2
Escherichia coli [4] = test: Antibacterial activity against Escherichia coli 107 ATCC 25922 assessed as bacterial growth inhibition by susceptibility testing assay; type: functional; in short: as §1
Streptococcus pneumoniae = test: Antibacterial activity against tet(M) tetracycline-resistant Streptococcus pneumoniae 160 assessed as bacterial growth inhibition by susceptibility testing assay; type: functional
Klebsiella pneumoniae = test: Antibacterial activity against Klebsiella pneumoniae 457 harboring CTX-M-15 gene assessed as bacterial growth inhibition by susceptibility testing assay; type: functional; conditions: Klebsiella pneumoniae, 457; read-out: MIC; in short: as §2
Staphylococcus aureus [5] = test: Antibacterial activity against tet(K) tetracycline-resistant Staphylococcus aureus 158 assessed as bacterial growth inhibition by susceptibility testing assay; type: functional; conditions: Staphylococcus aureus, 158; read-out: MIC
[6] = test system: Stenotrophomonas maltophilia; test: Antibacterial activity against Stenotrophomonas maltophilia 256 assessed as bacterial growth inhibition by susceptibility testing assay; type: functional
In short: (§3)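 Medium supplemented with lysed horse blood where appropriate. Compound stocks prepared and serially diluted in sterile deionized water. Runs were accepted against QC ranges for comparator antibiotics and ATCC QC strains.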

Pseudomonas aeruginosa [7] = test: Antibacterial activity against Pseudomonas aeruginosa 555 BAA-47 assessed as bacterial growth inhibition by susceptibility testing assay; type: functional; conditions: Pseudomonas aeruginosa, 555 BAA-47; read-out: MIC; in short: as §1
Proteus mirabilis = test: Antibacterial activity against Proteus mirabilis 385 assessed as bacterial growth inhibition by susceptibility testing assay; type: functional; in short: as §1
Burkholderia cenocepacia = test: Antibacterial activity against Burkholderia cenocepacia 240 assessed as bacterial growth inhibition by susceptibility testing assay; type: functional; in short: as §3
Escherichia coli [8] = test: Antibacterial activity against tet(A) tetracycline-resistant Escherichia coli 155 assessed as bacterial growth inhibition by susceptibility testing assay; type: functional; conditions: Escherichia coli, 155; read-out: MIC; in short: as §2
[9] = Staphylococcus aureus, 161, read-out: MIC
[10] = Enterococcus faecalis, 327, read-out: MIC
[11] = Enterococcus faecium, 404, read-out: MIC
[12] = Enterobacter cloacae, 603, read-out: MIC
[13] = Acinetobacter baumannii, 250, read-out: MIC
[14] = Escherichia coli, 107 ATCC 25922, read-out: MIC
[15] = Streptococcus pneumoniae, 160, read-out: MIC
[16] = Stenotrophomonas maltophilia, 256, read-out: MIC
[17] = Proteus mirabilis, 385, read-out: MIC
[18] = Burkholderia cenocepacia, 240, read-out: MIC

Row | SMILES | MIC (Staphylococcus aureus [2]) [µg/mL] | MIC (Klebsiella pneumoniae) [µg/mL] | MIC (Staphylococcus aureus [5]) [µg/mL] | MIC (Pseudomonas aeruginosa [7]) [µg/mL] | MIC (Escherichia coli [8]) [µg/mL] | MIC (Staphylococcus aureus [3]; [9]) [µg/mL] | MIC (Enterococcus faecalis; [10]) [µg/mL] | MIC (Enterococcus faecium; [11]) [µg/mL] | MIC (Enterobacter cloacae; [12]) [µg/mL] | MIC (Acinetobacter baumannii; [13]) [µg/mL] | MIC (Escherichia coli [4]; [14]) [µg/mL] | MIC (Streptococcus pneumoniae; [15]) [µg/mL] | MIC [6, 16] [µg/mL] | MIC (Proteus mirabilis; [17]) [µg/mL] | MIC (Burkholderia cenocepacia; [18]) [µg/mL] | further results
1 | CN(C)[C@@H]1C(O)=C(C(N)=O)C(=O)[C@@]2(O)C(O)=C3C(=O)c4c(O)c5c(c(F)c4C[C@H]3C[C@@H]12)[C@@H]1[C@@H](CCN1C)CN5 (stereo in doubt; 10c) | – | – | – | – | – | – | – | – | – | – | – | – | – | – | – | inhibition (Pseudomonas aeruginosa [1]): Dose-dependent effect
2 | CN(C)[C@@H]1C(O)=C(C(N)=O)C(=O)[C@@]2(O)C(O)=C3C(=O)c4c(O)c5c(c(F)c4C[C@H]3C[C@@H]12)[C@@H]1[C@@H](CCN1C)CN5 (stereo in doubt; 10b) | 0.5 (≈ 0.922 µM) | 1 (≈ 1.84 µM) | 0.125 (≈ 0.23 µM) | 8 (≈ 14.7 µM) | 1 (≈ 1.84 µM) | – | – | – | – | – | – | – | – | – | – | MIC (Staphylococcus aureus [3]): 4 µg/mL (≈ 7.37 µM); MIC (Enterococcus faecalis): 4 µg/mL (≈ 7.37 µM); MIC (Enterococcus faecium): 1 µg/mL (≈ 1.84 µM); MIC (Enterobacter cloacae): 2 µg/mL (≈ 3.69 µM); MIC (Acinetobacter baumannii): 8 µg/mL (≈ 14.7 µM); MIC (Escherichia coli [4]): 0.25 µg/mL (≈ 0.461 µM); MIC (Streptococcus pneumoniae): 0.125 µg/mL (≈ 0.23 µM); MIC [6]: 4 µg/mL (≈ 7.37 µM); MIC (Proteus mirabilis): 2 µg/mL (≈ 3.69 µM); MIC (Burkholderia cenocepacia): 32 µg/mL (≈ 59 µM)
3 | CC1C[C@H]2CNc3c(O)c4c(c(OC(F)(F)F)c3[C@H]2N1C)C[C@H]1C[C@H]2[C@H](N(C)C)C(O)=C(C(N)=O)C(=O)[C@@]2(O)C(O)=C1C4=O (stereo partly specified) | 0.0312 (≈ 0.0501 µM) | 2 (≈ 3.21 µM) | ≤ 0.0156 | 8 (≈ 12.8 µM) | 0.0625 (≈ 0.1 µM) | 0.0312 (≈ 0.0501 µM) | ≤ 0.0156 | 0.0312 (≈ 0.0501 µM) | 2 (≈ 3.21 µM) | 1 (≈ 1.61 µM) | ≤ 0.0156 | ≤ 0.0156 | 0.25 (≈ 0.402 µM) | 2 (≈ 3.21 µM) | 16 (≈ 25.7 µM) | –
4 | CN(C)[C@@H]1C(O)=C(C(N)=O)C(=O)[C@@]2(O)C(O)=C3C(=O)c4c(O)c5c(c(OC(F)(F)F)c4C[C@H]3C[C@@H]12)C1NCCC1CN5 (mixture of isomers) | 0.5 | 2 | 0.25 | 32 | 2 | 2 | 0.5 | 0.25 | 8 | > 32 | 0.5 | 0.25 | 16 | 4 | > 32 | –
5 | CN(C)[C@@H]1C(O)=C(C(N)=O)C(=O)[C@@]2(O)C(O)=C3C(=O)c4c(O)c5c(c(OC(F)(F)F)c4C[C@H]3C[C@@H]12)[C@@H]1[C@H](CN5)CC2COCCN21 (stereo partly specified) | 2 (≈ 3.07 µM) | > 32 | 0.5 (≈ 0.769 µM) | > 32 | 16 (≈ 24.6 µM) | 4 (≈ 6.15 µM) | 0.5 (≈ 0.769 µM) | 0.25 (≈ 0.384 µM) | > 32 | 16 (≈ 24.6 µM) | 4 (≈ 6.15 µM) | 0.0625 (≈ 0.0961 µM) | 16 (≈ 24.6 µM) | > 32 | > 32 | –
6 | CN(C)[C@@H]1C(O)=C(C(N)=O)C(=O)[C@@]2(O)C(O)=C3C(=O)c4c(O)c5c(c(F)c4C[C@H]3C[C@@H]12)[C@H]1NCC[C@@]1(C)CN5 | 4 (≈ 7.37 µM) | 4 (≈ 7.37 µM) | 1 (≈ 1.84 µM) | 32 (≈ 59 µM) | 16 (≈ 29.5 µM) | 16 (≈ 29.5 µM) | 4 (≈ 7.37 µM) | 1 (≈ 1.84 µM) | 16 (≈ 29.5 µM) | > 32 | 0.5 (≈ 0.922 µM) | 0.25 (≈ 0.461 µM) | 32 (≈ 59 µM) | 4 (≈ 7.37 µM) | > 32 | –
7 | CN(C)[C@@H]1C(O)=C(C(N)=O)C(=O)[C@@]2(O)C(O)=C3C(=O)c4c(O)c5c(c(OC(F)(F)F)c4C[C@H]3C[C@@H]12)[C@@H]1[C@@H](CCN1C)CN5 | 0.0625 (≈ 0.103 µM) | 0.5 (≈ 0.822 µM) | ≤ 0.0156 | 8 (≈ 13.1 µM) | 0.0312 (≈ 0.0513 µM) | 0.125 (≈ 0.205 µM) | 0.0312 (≈ 0.0513 µM) | ≤ 0.0156 | 0.5 (≈ 0.822 µM) | 1 (≈ 1.64 µM) | ≤ 0.0156 | ≤ 0.0156 | 0.25 (≈ 0.411 µM) | 2 (≈ 3.29 µM) | 8 (≈ 13.1 µM) | –

From ChEMBL document CHEMBL3580574, “Design, Synthesis, and Biological Evaluation of Hexacyclic Tetracyclines as Potent, Broad Spectrum Antibacterial Agents” (J Med Chem, 2015)
